From ChEMBL document CHEMBL3877256, “Design, synthesis and evaluation of novel 2-amino-3-(naphth-2-yl)propanoic acid derivatives as potent inhibitors of platelet aggregation” (Eur J Med Chem, 2017)

Tests used:
[1] = target: T1, Integrin alpha-IIb/beta-3 (Homo sapiens, UniProt P05106+P08514); experiment: Antagonist activity at GP2b/GP3a receptor in human platelet rich plasma assessed as inhibition of ADP-induced platelet aggregation at 50 uM preincubated for 1 min followed by ADP addition by aggregometric method relative to control
In short: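 Human PRP from apheresis platelets, PPP from centrifugation at 3000r/min for 10 min used as reference. Compound in saline or 0.2% aqueous DMSO added to PRP, incubated 1 min, then ADP 20 μM (per table footnotes; methods list 10 μM) added. Light transmission aggregometry at 37°C, maximal aggregation vs PPP. Inhibition relative to control aggregation ratio. IC50 from at least four concentrations.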

[2] = target: T1, Integrin alpha-IIb/beta-3; experiment: Displacement of fibrinogen from human platelet GP2b/GP3a receptor after 2 hrs by ELISA
In short: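 Plates coated overnight at 4°C with fibrinogen 10 µg/ml in 0.1 M carbonate pH 9.5, blocked with 1% BSA. Purified human platelet GPIIb/IIIa (20 µg/ml) added with samples for 2 h in Tris/NaCl/CaCl2/Tween buffer pH 7.5. Bound receptor detected with anti-β3 antibody (1 h, 37°C) and alkaline phosphatase conjugate with pNPP, A405. BSA-only wells subtracted. Triplicate.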

Mus musculus [3] = experiment: Toxicity in ICR mouse assessed as bleeding time at 3 mg/kg, iv administered 30 mins prior to test by tail transection method; format: organism-based; details: in vivo, 0.5 h
In short: (§1)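 ICR mice dosed 30 min before test, saline as control. Anesthetized with 5% chloral hydrate i.p., kept at 37°C on a heating pad. 3-mm tail tip cut off and tail immersed in 37°C saline. Time until bleeding stopped for more than 5 s recorded, accumulated within 20 min. n=6.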

Mus musculus [4] = experiment: Toxicity in ICR mouse assessed as bleeding time at 15 mg/kg, iv administered 30 mins prior to test by tail transection method; format: organism-based; details: in vivo, 0.5 h; in short: as §1
Mus musculus [5] = experiment: Toxicity in ICR mouse assessed as bleeding time at 30 mg/kg, iv administered 30 mins prior to test by tail transection method; format: organism-based; details: in vivo, 0.5 h; in short: as §1
Rattus norvegicus [6] = experiment: Anti-thrombotic activity in iv dosed Sprague-Dawley rat arterio-venous shunt thrombosis model assessed as reduction in thrombus weight pretreated for 15 mins followed by arteriovenous shunt thrombosis induction measured after 20 mins; format: functional, organism-based
In short: (§2)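 SD rats of both sexes, 180~220 g, dosed by tail vein injection. After 15 min, anesthetized with 10% chloral hydrate (3 ml/kg i.p.). Shunt catheter placed between left jugular vein and right common carotid artery, opened 20 min. Thrombus dried at 60°C for 20 min and weighed without the thread. n=6.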

Rattus norvegicus [7] = experiment: Anti-thrombotic activity in Sprague-Dawley rat arterio-venous shunt thrombosis model assessed as reduction in thrombus weight at 10 mg/kg, iv pretreated for 15 mins followed by arteriovenous shunt thrombosis induction measured after 20 mins relative to control; format: functional; design: scale not given: the % may be the effect or the level left; in short: as §2

SMILES | inhibition [1] [%] | other results
O=C(O)C(Cc1c[nH]c2ccc(OCCCCC3CCNCC3)cc12)NS(=O)(=O)c1ccc(Br)cc1 (stereo not drawn) | 38.1 | 
Cl.O=C(O)C(Cc1ccc2cc(OCCCN3CCNCC3)ccc2c1)NS(=O)(=O)c1ccccc1 (racemic) |  | IC50 [2]: 80 nM; inhibition [2]: Dose-dependent effect; Time (Mus musculus [3]): 6.72 min; Time (Mus musculus [4]): 8.63 min; Time (Mus musculus [5]): 9.28 min; Activity (Rattus norvegicus [6]): Dose-dependent effect; Activity (Rattus norvegicus [7]): 40%
O=C(O)C(Cc1ccc2cc(OCCN3CCNCC3)ccc2c1)NS(=O)(=O)c1ccc(Br)cc1 (racemic) | 97.3 | 
O=C(O)C(Cc1ccc2cc(OCC3CCNCC3)ccc2c1)NS(=O)(=O)c1ccc(Br)cc1 (racemic) | < 5 | 
O=C(O)C(Cc1ccc2cc(OCCCCN3CCNCC3)ccc2c1)NS(=O)(=O)c1ccc(Br)cc1 (racemic) | 91.2 | 
O=C(O)C(Cc1ccc2cc(OCCCC3CCNCC3)ccc2c1)NS(=O)(=O)c1ccc(Br)cc1 (racemic) | < 5 | 
O=C(O)C(Cc1ccc2cc(OCCC3CCNCC3)ccc2c1)NS(=O)(=O)c1ccc(Br)cc1 (racemic) | < 5 | 
O=C(O)C(Cc1ccc2cc(OCCCN3CCNCC3)ccc2c1)NS(=O)(=O)c1ccc(Br)cc1 (racemic) | 99.1 | 

Now from value to compound, other results behind:

inhibition [1] [%] | SMILES | other results
21.5 | COc1ccc(S(=O)(=O)NC(Cc2ccc3cc(OCc4ccc(C(=N)N)cc4)ccc3c2)C(=O)O)cc1 (racemic) | 
50.2 | N=C(N)c1ccc(COc2ccc3cc(CC(NS(=O)(=O)c4ccc(Br)cc4)C(=O)O)ccc3c2)cc1 (racemic) | 
49.7 | N=C(N)c1ccc(COc2ccc3cc(CC(NC(=O)c4cccc(F)c4)C(=O)O)ccc3c2)cc1 (racemic) | 
49.4 | N=C(N)c1ccc(COc2ccc3cc(CC(NC(=O)c4ccccc4)C(=O)O)ccc3c2)cc1 (racemic) | 
32.4 | COc1ccc(C(=O)NC(Cc2ccc3cc(OCc4ccc(C(=N)N)cc4)ccc3c2)C(=O)O)cc1 (racemic) | 
> 99.5 | N=C(N)c1ccc(COc2ccc3cc(CC(NC(=O)c4ccc([N+](=O)[O-])cc4)C(=O)O)ccc3c2)cc1 (racemic) | 
23.3 | N=C(N)c1ccc(COc2ccc3cc(CC(NC(=O)c4ccc(F)cc4)C(=O)O)ccc3c2)cc1 (racemic) | 
62.9 | N=C(N)c1ccc(COc2ccc3cc(CC(NS(=O)(=O)c4ccc([N+](=O)[O-])cc4)C(=O)O)ccc3c2)cc1 (racemic) | 
> 99.5 | Cc1ccc(S(=O)(=O)NC(Cc2ccc3cc(OCc4ccc(C(=N)N)cc4)ccc3c2)C(=O)O)cc1 (racemic) | 
> 99.5 | CCCC(=O)NC(Cc1ccc2cc(OCc3ccc(C(=N)N)cc3)ccc2c1)C(=O)O (racemic) | 
> 99.5 | CCCCS(=O)(=O)NC(Cc1ccc2cc(OCc3ccc(C(=N)N)cc3)ccc2c1)C(=O)O (racemic) | 
> 99.5 | N=C(N)c1ccc(COc2ccc3cc(CC(NS(=O)(=O)c4ccccc4)C(=O)O)ccc3c2)cc1 (racemic) | IC50 [2]: 1330 nM; inhibition [2]: Dose-dependent effect
